Experimental findings from ChEMBL document CHEMBL4000155, “Synthesis and Antileukemic Activities of Piperlongumine and HDAC Inhibitor Hybrids against Acute Myeloid Leukemia Cells” (J Med Chem, 2016) are described below.

Assay [1] relates to U-937. Nature of the assay: Induction of apoptosis in p53 null human U937 cells at 2 uM after 24 hrs by annexin V-FITC/PI staining based flow cytometry. It counts as functional. Put shortly: (§1)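 Human U937 AML cells (p53 null) in RPMI 1640 with 10% FBS, 2 mM L-glutamine, penicillin/streptomycin, 37 °C, 5% CO2. Exposed 24 h to compound alone or with SAHA; vehicle DMSO < 0.1% v/v. Annexin V-FITC/PI staining and flow cytometry, reported as % Annexin V+ cells. Three independent experiments in triplicate; one representative shown. EC50 taken as concentration giving 50% Annexin V+ cells versus vehicle.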
A general note: In flow cytometry, cells or beads pass a laser one at a time.

The subject of assay [2] is MOLM-13. Briefly: Induction of apoptosis in human MOLM13 cells harboring wild type p53/FLT3-ITD mutant at 4 uM after 24 hrs by annexin V-FITC/PI staining based flow cytometry. It counts as functional. The procedure, abridged: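 Cells treated 24 h, single agents or SAHA+PL at 1:1 (each drug at the stated concentration). Annexin V-FITC/PI kit staining, then flow cytometry, reported as % Annexin V+ cells. Three independent experiments in triplicate, with data from one representative experiment. DMSO <0.1% vehicle control.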

Assay [3] concerns U-937. Nature of the assay: Induction of cell death in p53 null human U937 cells at 1 to 4 uM after 24 hrs by annexin V-FITC/PI staining based flow cytometry. It counts as functional. Put shortly: as §1
Assay [4] has as its system U-937. Nature of the assay: Induction of cell death in p53 null human U937 cells assessed as combination index at 2 to 4 uM after 24 hrs in presence of SAHA by annexin V-FITC/PI staining based flow cytometry. Type of assay: functional. The procedure, abridged: (§2)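 Cells given SAHA and PL alone or together at 1:1 ratio for 24 h, then Annexin V-FITC/PI staining and flow cytometry. Combination index computed from the % Annexin V+ data; CI < 1 synergistic, = 1 additive, > 1 antagonistic. Triplicates, three independent experiments.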

Assay [5] has as its system MOLM-13. Briefly: Induction of cell death in human MOLM13 cells harboring wild type p53/FLT3-ITD mutant assessed as combination index at 1 to 4 uM after 24 hrs in presence of SAHA by annexin V-FITC/PI staining based flow cytometry. It counts as functional. Put shortly: as §2
Assay [6] relates to U-937. Nature of the assay: Antiproliferative activity against p53 null human U937 cells after 72 hrs in presence of SAHA by MTT assay. Type of assay: functional, cell-based. To be noted: U-937, 72 h. The procedure, abridged: (§3)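 AML cell lines grown in RPMI 1640 with 10% FBS (20% for MOLM-13), 2 mM L-glutamine and penicillin/streptomycin at 37 °C, 5% CO2. Ara-C-resistant HL-60 and CMK sublines came from stepwise cytarabine selection and were kept in 600 nM or 300 nM cytarabine respectively. Cells were treated 72 h. MTT 0.05 mg/mL, 3 h at 37 °C, DMSO solubilization, absorbance at 570 nm. IC50 given ± SEM.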
(Tetrazolium assays rely on reduction of a dye to a coloured formazan, in cell work by metabolically active cells.)

Another assay has as its system HL-60. Briefly: Antiproliferative activity against Ara-C resistant human HL60 cells after 72 hrs in presence of SAHA by MTT assay. The settings on record: HL-60, 72 h. Type of assay: functional, cell-based. The procedure, abridged: as §3
A further assay is filed under the species Homo sapiens. Nature of the assay: Effect on SAHA-induced HDAC inhibition in p53 null human U937 cells assessed as hyper acetylation of histone H4 at 1 uM after 4 hrs by Western blot analysis. Type of assay: cell-based. The procedure, abridged: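 U937 cells treated at 1 μM for 4 h. Whole-cell lysates run on SDS-PAGE, transferred to PVDF and immunoblotted for acetyl-histone H4, histone H4, acetyl-α-tubulin and β-actin.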

Assay [7] concerns U-937. Briefly: Cytotoxicity against p53 null human U937 cells assessed as decrease in cell viability at 0.5 to 5 uM after 24 hrs in presence of SAHA by MTT assay. It counts as functional, cell-based. The procedure, abridged:
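MCF-10A (DMEM/F12, 5% horse serum, hydrocortisone, cholera toxin, insulin, EGF) and U937 (RPMI 1640, 10% FBS) were exposed to 0.5–5 μM, alone or PL+SAHA 1:1, for 24 h. MTT 0.05 mg/mL, 3 h at 37 °C, DMSO solubilization, A570. Viability given as mean ± SD of four to six independent experiments. DMSO <0.1% vehicle control.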

Assay [8] deals with U-937. Briefly: Upregulation of Rad51 protein expression in p53 null human U937 cells assessed as ratio of Rad51 to beta-actin level at 2 uM after 24 hrs by Western blot analysis relative to control. A general note: Immunoblotting shows a protein as a band on a membrane.

One may read the IC50 as the midpoint of a concentration-inhibition curve.

Molecules are shown by their SMILES. Calls of active or inactive are those of the source. No cut-off for these calls is given here.

`COc1cc(/C=C/C(=O)N2CCC=CC2=O)cc(OC)c1OCCCCCCC(=O)NO`: the Activity in the assay with U-937 [1] is listed as 56.9%; in the assay on MOLM-13 [2] it was 80.3%.
Consider `COc1cc(/C=C/C(=O)N2CCC=CC2=O)cc(OC)c1OC` [PIPLARTINE], for which the outcome in the assay with U-937 [3] and in the assay on U-937 [7] was Active. Moreover, the CI in the assay with U-937 [4] was below 0.9; in the assay on MOLM-13 [5] it was “<=1.1”. Also, the IC50 is 767 nM in the assay on U-937 [6] and 1130 nM with HL-60. Besides, the result in the assay filed under Homo sapiens was inactive. In addition, the Ratio with U-937 [8] worked out at 1.4.
